# Data reported in ChEMBL document CHEMBL4138103, “Discovery of efficient stimulators for adult hippocampal neurogenesis based on scaffolds in dragon's blood” (Eur J Med Chem, 2017).
# The source made the active and inactive calls. No cut-off for these calls is given here.
# Legend:
# [1] = Drug uptake in mouse brain at 20 mg/kg, po via gavage by HPLC-MS/MS analysis; assay type: ADME, organism-based; conditions: in vivo, read-out: Drug uptake
# [2] = Cytotoxicity against human SH-SY5Y cells assessed as cell survival at 1000 uM after 24 hrs by MTT assay relative to control; assay type: cell-based; conditions: read-out: Survival
# Method in brief: (§1)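 SH-SY5Y human neuroblastoma cells seeded at 5 × 10⁴ cells/mL, incubated 24 h at 37 °C, then exposed to compounds at final concentrations of […] for 24 h. MTT added for a further 4 h at 37 °C. Absorbance read at 570 nm and reported as percent viability. Five parallel samples per condition.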
# [3] = Cytotoxicity against human SH-SY5Y cells assessed as cell survival at 100 uM after 24 hrs by MTT assay relative to control; assay type: cell-based; conditions: read-out: Survival; method in brief: as §1
# Rattus norvegicus [4] = experiment: In vivo neurogenic activity in Sprague-Dawley rat neural progenitor cells at 4 mg/kg, ip qd pretreated for 28 days followed by BrdU addition at 2 hrs interval for twice on day 29 measured after 24 hrs by BrdU incorporation assay relative to control; assay type: functional
# Method in brief: (§2)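 Male SD rats aged 10 weeks, acclimatized 7 days (11 weeks old at start), dosed ip once daily for 28 days with compound in soybean oil containing 10% ethanol; vehicle group received 10% ethanol in oil. On day 29, BrdU in saline given twice at 100 mg/kg, 2 h apart. Rats sacrificed 24 h after the last BrdU. BrdU+ cells in SGZ-GCL counted by DAB immunostaining of 30 µm cryosections; n = 8; mean ± SEM.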
# [5] = Cytotoxicity against human SH-SY5Y cells assessed as cell survival at 500 uM after 24 hrs by MTT assay relative to control; assay type: cell-based; conditions: read-out: Survival; method in brief: as §1
# Rattus norvegicus [6] = experiment: In vivo neurogenic activity in Sprague-Dawley rat neural progenitor cells at 0.5 mg/kg, ip qd pretreated for 28 days followed by BrdU addition at 2 hrs interval for twice on day 29 measured after 24 hrs by BrdU incorporation assay; assay type: functional, organism-based
# Method in brief: (§3)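 Eleven-week-old SD male rats were dosed ip daily for 28 days in soybean oil with 10% ethanol, against a vehicle control. On day 29 BrdU 100 mg/kg was given twice, 2 h apart, and rats were sacrificed 24 h later. Sections were treated with HCl denaturation, BrdU antibody at 1:500 at 4 °C overnight and DAB detection. BrdU+ cells in the SGZ-GCL were counted, mean ± SEM, n = 8.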
# Rattus norvegicus [7] = experiment: In vivo neurogenic activity in Sprague-Dawley rat neural progenitor cells at 0.5 to 4 mg/kg, ip qd pretreated for 28 days followed by BrdU addition at 2 hrs interval for twice on day 29 measured after 24 hrs by BrdU incorporation assay; assay type: functional, organism-based; method in brief: as §3
# Rattus norvegicus [8] = experiment: In vivo neurogenic activity in Sprague-Dawley rat neural progenitor cells assessed as differentiation of new born NPCs to mature functional neurons at 2 mg/kg, ip qd preincubated for 28 days followed by BrdU addition at 2 hrs interval for twice on day 29 measured at 28 days post BrdU pulse by NeuN/BrdU double staining based assay relative to control
# Method in brief: (§4)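 SD male rats, 11 weeks old, were given compound ip daily for 28 days in 10% ethanol/soybean oil. On day 29 they received BrdU 100 mg/kg ip twice, 2 h apart, and were perfused 28 days after the last BrdU. Fixed 30 µm cryosections were co-stained for BrdU and NeuN by fluorescence. BrdU+ cells and the BrdU+NeuN+/BrdU+ fraction were counted against vehicle, mean ± SEM, n = 8.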
# Rattus norvegicus [9] = experiment: In vivo neurogenic activity in Sprague-Dawley rat neural progenitor cells at 2.2 mg/kg, ip qd pretreated for 28 days followed by BrdU addition at 2 hrs interval for twice on day 29 measured after 24 hrs by BrdU incorporation assay; assay type: functional, organism-based; method in brief: as §2
# Rattus norvegicus [10] = experiment: In vivo neurogenic activity in Sprague-Dawley rat neural progenitor cells assessed as differentiation of new born NPCs to mature functional neurons at 20 mg/kg, ip qd preincubated for 28 days followed by BrdU addition at 2 hrs interval for twice on day 29 measured at 28 days post BrdU pulse by NeuN/BrdU double staining based assay relative to control; method in brief: as §4
# Rattus norvegicus [11] = experiment: Effect on AKT expression in Sprague-Dawley rat adult hippocampus at 2 to 20 mg/kg, ip qd preincubated for 28 days followed by BrdU addition at 2 hrs interval for twice on day 29 measured at 28 days post BrdU pulse by immunoblot assay; assay type: functional, organism-based
# Method in brief: (§5)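 Male SD rats (received at 10 weeks, acclimatized 7 days) were dosed ip once daily for 28 days. The compounds were given in soybean oil with 10% ethanol, and the vehicle group received 10% ethanol in oil. BrdU was given 100 mg/kg twice, 2 h apart, on day 29. Hippocampal tissue was taken 24 h or 28 days later. Lysates were made in RIPA with protease inhibitors and run on 12% SDS-PAGE. Akt, pAkt, ERK1/2 and pERK1/2 were immunoblotted and read by densitometry against GAPDH, normalized to vehicle = 1.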
# Rattus norvegicus [12] = experiment: Effect on ERK expression in Sprague-Dawley rat adult hippocampus at 2.2 to 4 mg/kg, ip qd preincubated for 28 days followed by BrdU addition at 2 hrs interval for twice on day 29 measured at 24 hrs post BrdU pulse by immunoblot assay; assay type: functional, organism-based; method in brief: as §5
# Rattus norvegicus [13] = experiment: Downregulation of AKT phosphorylation in Sprague-Dawley rat adult hippocampus at 2.2 to 4 mg/kg, ip qd preincubated for 28 days followed by BrdU addition at 2 hrs interval for twice on day 29 measured at 24 hrs post BrdU pulse by immunoblot assay; assay type: functional, organism-based; conditions: in the assay text read “Upregulation” for “Downregulation”; method in brief: as §5
# Rattus norvegicus [14] = experiment: Effect on ERK expression in Sprague-Dawley rat adult hippocampus at 2 to 20 mg/kg, ip qd preincubated for 28 days followed by BrdU addition at 2 hrs interval for twice on day 29 measured at 28 days post BrdU pulse by immunoblot assay; assay type: functional, organism-based; method in brief: as §5
# Rattus norvegicus [15] = experiment: Downregulation of AKT phosphorylation in Sprague-Dawley rat adult hippocampus at 2 to 20 mg/kg, ip qd preincubated for 28 days followed by BrdU addition at 2 hrs interval for twice on day 29 measured at 28 days post BrdU pulse by immunoblot assay; assay type: functional, organism-based; method in brief: as §5
# Rattus norvegicus [16] = experiment: Downregulation of ERK phosphorylation in Sprague-Dawley rat adult hippocampus at 2 to 20 mg/kg, ip qd preincubated for 28 days followed by BrdU addition at 2 hrs interval for twice on day 29 measured at 28 days post BrdU pulse by immunoblot assay; assay type: functional, organism-based; method in brief: as §5
# Rattus norvegicus [17] = experiment: In vivo neurogenic activity in Sprague-Dawley rat neural progenitor cells at 2 mg/kg, ip qd preincubated for 28 days followed by BrdU addition at 2 hrs interval for twice on day 29 measured at 28 days post BrdU pulse by BrdU double staining based assay relative to control; assay type: functional; method in brief: as §4
# Rattus norvegicus [18] = experiment: In vivo neurogenic activity in Sprague-Dawley rat neural progenitor cells assessed as differentiation of new born NPCs to mature functional neurons at 4 mg/kg, ip qd preincubated for 28 days followed by BrdU addition at 2 hrs interval for twice on day 29 measured at 28 days post BrdU pulse by NeuN/BrdU double staining based assay relative to control; method in brief: as §4
# Rattus norvegicus [19] = experiment: Effect on AKT expression in Sprague-Dawley rat adult hippocampus at 2.2 to 4 mg/kg, ip qd preincubated for 28 days followed by BrdU addition at 2 hrs interval for twice on day 29 measured at 24 hrs post BrdU pulse by immunoblot assay; assay type: functional, organism-based; method in brief: as §5
# Rattus norvegicus [20] = experiment: Downregulation of ERK phosphorylation in Sprague-Dawley rat adult hippocampus at 2.2 to 4 mg/kg, ip qd preincubated for 28 days followed by BrdU addition at 2 hrs interval for twice on day 29 measured at 24 hrs post BrdU pulse by immunoblot assay; assay type: functional, organism-based; conditions: in the assay text read “Upregulation” for “Downregulation”; method in brief: as §5
# Rattus norvegicus [21] = experiment: Downregulation of ERK phosphorylation in Sprague-Dawley rat adult hippocampus at 0.05 to 0.5 mg/kg, ip qd preincubated for 28 days followed by BrdU addition at 2 hrs interval for twice on day 29 measured at 28 days post BrdU pulse by immunoblot assay; assay type: functional, organism-based; method in brief: as §5
# Rattus norvegicus [22] = experiment: In vivo neurogenic activity in Sprague-Dawley rat adult hippocampal at 0.5 mg/kg, ip qd preincubated for 28 days followed by BrdU addition at 2 hrs interval for twice at day 29 measured at 28 days post last dose by NeuN/BrdU double staining based immunohistochemistry assay relative to control; assay type: functional; method in brief: as §4
# Rattus norvegicus [23] = experiment: In vivo neurogenic activity in Sprague-Dawley rat adult hippocampal at 0.05 mg/kg, ip qd preincubated for 28 days followed by BrdU addition at 2 hrs interval for twice at day 29 measured at 28 days post last dose by NeuN/BrdU double staining based immunohistochemistry assay relative to control; assay type: functional; method in brief: as §4
# Rattus norvegicus [24] = experiment: Downregulation of ERK phosphorylation in Sprague-Dawley rat adult hippocampus at 0.5 to 4 mg/kg, ip qd preincubated for 28 days followed by BrdU addition at 2 hrs interval for twice on day 29 measured at 24 hrs post BrdU pulse by immunoblot assay; assay type: functional, organism-based; conditions: in the assay text read “Upregulation” for “Downregulation”; method in brief: as §5
# Rattus norvegicus [25] = experiment: Effect on AKT expression in Sprague-Dawley rat adult hippocampus at 0.5 to 4 mg/kg, ip qd preincubated for 28 days followed by BrdU addition at 2 hrs interval for twice on day 29 measured at 24 hrs post BrdU pulse by immunoblot assay; assay type: functional, organism-based; method in brief: as §5
# Rattus norvegicus [26] = experiment: Effect on ERK expression in Sprague-Dawley rat adult hippocampus at 0.5 to 4 mg/kg, ip qd preincubated for 28 days followed by BrdU addition at 2 hrs interval for twice on day 29 measured at 24 hrs post BrdU pulse by immunoblot assay; assay type: functional, organism-based; method in brief: as §5
# Rattus norvegicus [27] = experiment: Downregulation of AKT phosphorylation in Sprague-Dawley rat adult hippocampus at 0.5 to 4 mg/kg, ip qd preincubated for 28 days followed by BrdU addition at 2 hrs interval for twice on day 29 measured at 24 hrs post BrdU pulse by immunoblot assay; assay type: functional, organism-based; conditions: in the assay text read “Upregulation” for “Downregulation”; method in brief: as §5
# Rattus norvegicus [28] = experiment: Effect on AKT expression in Sprague-Dawley rat adult hippocampus at 0.05 to 0.5 mg/kg, ip qd preincubated for 28 days followed by BrdU addition at 2 hrs interval for twice on day 29 measured at 28 days post BrdU pulse by immunoblot assay; assay type: functional, organism-based; method in brief: as §5
# Rattus norvegicus [29] = experiment: Effect on ERK expression in Sprague-Dawley rat adult hippocampus at 0.05 to 0.5 mg/kg, ip qd preincubated for 28 days followed by BrdU addition at 2 hrs interval for twice on day 29 measured at 28 days post BrdU pulse by immunoblot assay; assay type: functional, organism-based; method in brief: as §5
# Rattus norvegicus [30] = experiment: Downregulation of AKT phosphorylation in Sprague-Dawley rat adult hippocampus at 0.05 to 0.5 mg/kg, ip qd preincubated for 28 days followed by BrdU addition at 2 hrs interval for twice on day 29 measured at 28 days post BrdU pulse by immunoblot assay; assay type: functional, organism-based; method in brief: as §5
Compound,"viability at 24 h, 1000 µM [2] [%]","viability at 24 h, 100 µM [3] [%]","viability at 24 h, 500 µM [5] [%]",Activity (Rattus norvegicus [7]),fold change (FC) (Rattus norvegicus [4]),further results
COc1cccc(NCC(F)Cn2c3ccc(Br)cc3c3cc(Br)ccc32)c1 (configuration not stated),–,–,–,–,–,concentration [1]: 900 nM
COc1cc(/C=C/c2ccc(OC(C)=O)cc2)cc(OC)c1,6.75,6.48,13.9,–,–,Activity (Rattus norvegicus [4]): Active; Activity (Rattus norvegicus [6]): inactive
CS(=O)(=O)Nc1ccc(/C=C/c2ccc3c(c2)OCO3)cc1,62.3,72.5,68.9,Active,2.2 - 3.5,–
CC(=O)Nc1ccc(/C=C/c2ccc3c(c2)OCO3)cc1,80.4,97,91.9,–,–,fold change (FC) (Rattus norvegicus [8]): 4.6; Activity (Rattus norvegicus [9]): Active; fold change (FC) (Rattus norvegicus [10]): 2.3; Activity (Rattus norvegicus [11]): Active; Activity (Rattus norvegicus [12]): Active; Activity (Rattus norvegicus [13]): Active; Activity (Rattus norvegicus [14]): Active; Activity (Rattus norvegicus [15]): Active; Activity (Rattus norvegicus [16]): Active; Activity (Rattus norvegicus [4]): Active; fold change (FC) (Rattus norvegicus [17]): 4.2; fold change (FC) (Rattus norvegicus [18]): 3.1; Activity (Rattus norvegicus [19]): Active; Activity (Rattus norvegicus [20]): Active
O=C(Nc1ccc(/C=C/c2ccc3c(c2)OCO3)cc1)C1CC1,85.3,98.9,97.3,Active,2.2 - 3.5,–
O=C(Nc1ccc(/C=C/c2ccc3c(c2)OCO3)cc1)c1ccccc1,85,98.6,99.3,Active,2.2 - 3.5,Activity (Rattus norvegicus [21]): Active; fold change (FC) (Rattus norvegicus [22]): 3.2; fold change (FC) (Rattus norvegicus [23]): 1.6; Activity (Rattus norvegicus [24]): Active; Activity (Rattus norvegicus [25]): Active; Activity (Rattus norvegicus [26]): Active; Activity (Rattus norvegicus [27]): Active; Activity (Rattus norvegicus [28]): Active; Activity (Rattus norvegicus [29]): Active; Activity (Rattus norvegicus [30]): Active
Oc1ccc(/C=C/c2ccc3c(c2)OCO3)cc1,14.4,39.5,20.1,–,–,Activity (Rattus norvegicus [9]): inactive
CC(C)C(=O)Nc1ccc(/C=C/c2ccc3c(c2)OCO3)cc1,42,50.9,48.4,Active,2.2 - 3.5,–
